# Experimental data from different studies.
# Each line is one published result; the experiments were not run side by side.
# Medium: Caco-2
SMILES,concentration,time,pH,endpoint,value
Cc1c(C(=O)O)ccc2c3n(nc12)[C@@H]1[C@H](C3)N(CC2CC2)[C@@]2(C(=O)Nc3cc(Cl)ccc32)[C@H]1c1cccc(Cl)c1F,,,,Papp A→B,84 ×10⁻⁶ cm/s
CCn1cc(C2CC2)c2c(Cc3ccc(C(F)(F)F)nc3)n(C)nc2c1=O,,,,Papp A→B,38.7 ×10⁻⁶ cm/s
CCCCC(CC)CNC(=N)NC(=N)NCCCCCCNC(=N)NC(=N)NCC(CC)CCCC (stereo not shown),5 µM,2 h,,Papp B→A,0.37 ×10⁻⁶ cm/s
N#Cc1cc(-c2ccc(C(=O)N3CCNCC3)cc2)ccc1-n1cc(O)c(=O)c(C(=O)O)c1,,,,Papp A→B,0.3 ×10⁻⁶ cm/s
N#C[C@@]12C[C@@H]1[C@@H](n1cnc3c(N[C@@H](C4CCC4)C4CC4)nc(I)nc31)[C@H](O)[C@@H]2O,,,,Papp A→B,5.97 ×10⁻⁶ cm/s
Cn1nc2c(=O)n(C3CC3)ncc2c1[C@](O)(c1cnc(C(F)(F)F)c(Cl)c1)C(F)(F)F,,,,Papp A→B,43.4 ×10⁻⁶ cm/s
C[C@H]1O[C@@H](O[C@H]2[C@@H](O)C[C@H](O[C@H]3[C@@H](O)C[C@H](O[C@H]4CC[C@@]5(C)[C@H](CC[C@@H]6[C@@H]5C[C@@H](O)[C@]5(C)[C@@H](C7=CC(=O)OC7)CC[C@]65O)C4)O[C@@H]3C)O[C@@H]2C)C[C@H](O)[C@@H]1O,5 µM,2 h,,Papp A→B,0.27 ×10⁻⁶ cm/s
CC(C)C[C@H](NC(=O)[C@@H]1COCCCCCC(=O)NCC(=O)N2CCC[C@H]2C(=O)N1)C(=O)[C@@]1(C)CO1,10 µM,2 h,pH 7.4,Papp A→B,0.454 ×10⁻⁶ cm/s
O=C(O)c1cn(-c2ccc(-c3ccc(C(=O)N4CCNCC4)cc3)cc2)cc(O)c1=O,,,,Papp A→B,0.2 ×10⁻⁶ cm/s
Cc1c(N(C)C)ccc2cc(C(=O)NS(=O)(=O)c3ccccc3-c3ccccc3)oc12,2 µM,2 h,pH 7.2,Papp B→A,14.3 ×10⁻⁶ cm/s
